Hits are enriched below; roughly 1.9% of the tested compounds scored in any of these assays.
DNMT1 inh = inhibitors of human DNMT1 | P26358 | DNMT1 molecular beacon, Hinp1I cleavage, fluorescence | inhibition (reported as % activation of signal), % at 10 µM | 360,000 tested, 0.83% active | AID 588458; in the data active means inhibition above about 50%
Target sequence (P26358 504-1616 limits assumed): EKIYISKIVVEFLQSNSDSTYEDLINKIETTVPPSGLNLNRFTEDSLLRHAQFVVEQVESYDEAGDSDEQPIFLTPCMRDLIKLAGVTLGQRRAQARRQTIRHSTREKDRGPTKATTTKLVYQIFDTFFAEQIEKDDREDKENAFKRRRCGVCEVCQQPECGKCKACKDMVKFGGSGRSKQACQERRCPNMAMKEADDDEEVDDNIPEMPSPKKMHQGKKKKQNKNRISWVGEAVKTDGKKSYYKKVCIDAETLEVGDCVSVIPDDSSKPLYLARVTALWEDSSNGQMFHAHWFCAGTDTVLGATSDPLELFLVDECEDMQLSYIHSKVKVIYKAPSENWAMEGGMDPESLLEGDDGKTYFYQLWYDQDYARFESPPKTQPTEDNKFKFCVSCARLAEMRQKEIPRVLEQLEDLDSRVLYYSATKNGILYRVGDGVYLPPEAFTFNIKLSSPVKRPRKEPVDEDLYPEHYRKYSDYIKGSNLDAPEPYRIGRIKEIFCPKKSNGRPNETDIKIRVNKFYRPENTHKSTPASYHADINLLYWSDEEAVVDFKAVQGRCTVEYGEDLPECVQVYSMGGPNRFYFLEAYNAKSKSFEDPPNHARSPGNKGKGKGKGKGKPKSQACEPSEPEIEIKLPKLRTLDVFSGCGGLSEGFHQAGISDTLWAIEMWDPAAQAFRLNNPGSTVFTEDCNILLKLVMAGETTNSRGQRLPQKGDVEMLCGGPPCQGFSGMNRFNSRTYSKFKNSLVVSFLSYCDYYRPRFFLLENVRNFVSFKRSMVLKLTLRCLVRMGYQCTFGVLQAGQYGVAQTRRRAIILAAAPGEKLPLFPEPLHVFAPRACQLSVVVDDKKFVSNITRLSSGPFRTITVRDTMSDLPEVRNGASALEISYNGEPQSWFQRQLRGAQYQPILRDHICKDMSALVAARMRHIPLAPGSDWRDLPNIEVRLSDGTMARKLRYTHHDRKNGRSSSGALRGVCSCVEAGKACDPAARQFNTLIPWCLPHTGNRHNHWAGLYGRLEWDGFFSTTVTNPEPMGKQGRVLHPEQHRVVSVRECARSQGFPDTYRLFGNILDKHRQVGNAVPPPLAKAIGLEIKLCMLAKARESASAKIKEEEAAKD
STEP block = blocks human striatal-enriched tyrosine phosphatase | inhibition, % at 20 µM | 360,000 tested, 0.25% active | recombinant STEP, OMFP fluorogenic substrate, fluorescence;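 active means inhibition at 20 µM, scaled per plate between control wells, above about 37%, limit read from the data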
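Material: STEP (striatal-enriched tyrosine phosphatase) enzyme, cell-free; Compound dosing: 20 µM single dose in 1% DMSO; Technique: fluorescence read at 480 nm ex / 540 nm em; Times: reaction 20 min, ambient temperature; Medium: 50 mM Bis-Tris pH 6.0 with 2.5 mM DTT and 0.005% Tween 20; Also added: OMFP at 25 µM.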
CSN deneddyl inh = CSN deneddylation inhibition; Purified CSN, SCF-Nedd8-OG deneddylation, fluorescence polarization; inhibition, % at 12.5 µM; 360,000 tested, 0.38% active; AID 651999;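 active means pattern-corrected inhibition above about 35%, with an unprinted fluorescence ratio check between 0.5 and 1.5, limit read from the data, passing the limit was not always enough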
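Assay system: purified human Csn5 enzyme expressed in HEK293T cells; measure: % inhibition; also added: SCFSkp2-Nedd8OG substrate at 10 nM final; technique: fluorescence polarization; times: reaction 90 min, room temperature; medium: Tris buffer pH 7.5, NaCl, DTT, Tween-20, trehalose, ovalbumin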
SUMO1-SIM PPI = alters human SUMO1 binding to SIM partners; P63165; SUMO1 binding to a labelled peptide, TR-FRET, 1 h; inhibition, % at 20 µM; 360,000 tested, 0.33% active; AID 602429; in the data active means inhibition above about 37%
LMPTP block = LMPTP (human) inhibition; 360,000 tested, 0.22% active; AID 651560; recombinant LMPTP-A, OMFP fluorogenic substrate, fluorescence intensity; P24666; inhibition, % at 20 µM;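 active means compounds that cut the enzyme signal by at least half of the control window in the single-dose screen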
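Test system – LMPTP-A phosphatase enzyme · Quantity – 0.625 nM LMPTP-A final · Reagent – OMFP substrate, 400 µM final · Dosing – one test concentration per compound, 20 µM, with 3% DMSO overall · Timing – 50 min enzyme reaction at room temperature, protected from light · Detection – fluorescence intensity · Controls – substrate-only low control, DMSO enzyme-plus-substrate high control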
Scp1 inh = Scp-1 (human) phosphatase inhibition; AID 493091; Recombinant Scp1, phosphopeptide, malachite green phosphate absorbance; Q9GZU7; inhibition, % at 20 µM; 340,000 tested, 0.88% active;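 active means inhibition above about 50% at 20 µM, limit read from the data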
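Material: truncated SCP-1 phosphatase (76-261aa) / Buffer or medium: 50 mM Tris acetate pH 5.5, 0.005% Tween-20, 10 mM MgCl2 / Compound dosing: one concentration, 20 µM, with 1.0% DMSO / Incubation: 45 min room-temperature reaction, 5 min colour, 30 min stabiliser / Detection: colorimetric free-phosphate detection, absorbance 630 nm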
Numbers stand for hits; – = inactive; · = no result shown; + = active, no number.

SMILES	DNMT1 inh	STEP block	CSN deneddyl inh	SUMO1-SIM PPI	LMPTP block	Scp1 inh
Cc1ccc(OCC(=O)Oc2cccc(C)c2C)cc1	–	–	–	–	–	–
O=C(CCSc1ccc(Cl)cc1)c1ccco1	–	–	–	–	–	–
Cc1nc2ccccc2c(=O)n1/N=C/c1ccc(O)c(O)c1O	77.9	–	–	69.7	83.7	–
CCOC(=O)N1CCN(S(=O)(=O)c2ccc3[nH]cc(C(=O)O)c(=O)c3c2)CC1	–	–	–	–	–	–
Cc1cccc(NC(=O)c2ccc(N(C)C3CCCCC3)c([N+](=O)[O-])c2)n1	–	–	–	–	–	–
O=C1c2cccc3cccc(c23)C(=O)N1/N=C/c1ccc(O)cc1O	–	–	–	–	–	–
CCN1/C(=C2/SC(=S)NC2=O)Sc2ccccc21	–	–	–	–	–	–
O=C(O)C(O)c1ccco1 (stereo not drawn)	92	53	–	–	–	77
COc1ccc(-n2nc(C(=O)NCC(=O)N(C)Cc3ccccc3)c3ccccc3c2=O)c(OC)c1	–	–	–	–	–	–
COc1ccc(CN2CC[C@@H]3CN(C(C)=O)[C@H](c4ccccc4Br)C[C@@H]32)cc1	–	–	160.8	–	–	·
Cc1ccccc1CC1(C)C(=O)Nc2ccc(S(=O)(=O)NC3CCCCC3)cc21 (stereo not drawn)	–	–	–	–	–	·
Cc1nnc(NC(=O)CN2CCN(Cc3ccc(F)cc3Cl)CC2)s1	–	–	–	–	–	–
CCc1ccccc1NC(=O)CN1C(=O)c2ccccc2S1(=O)=O	–	–	–	–	–	–
O=C1C2C3C=CC(C2C(=O)N1c1nccs1)C1C(=O)N(c2nccs2)C(=O)C31 (stereo not drawn)	–	–	–	–	–	–
COc1cc([N+](=O)[O-])ccc1-c1ccc(/C=N/NC(=O)OC(C)(C)C)o1	–	–	–	–	–	–
CC(=O)Nc1ccc(N2CCN(Cc3ccccc3)CC2)cc1	–	–	–	–	–	–
Cc1ccc(-c2ccc(CCC(=O)O)n2Cc2ccco2)cc1	56.7	–	–	–	–	–
COc1ccc(S(=O)(=O)NCc2cccs2)cc1	–	55.1	–	–	–	58.9
Cc1cccc(OCC(=O)Nc2ccc(C(=O)Nc3ccccc3C(=O)O)cc2)c1C	–	–	–	–	–	–
Cn1c(N)c(C(=O)COC(=O)CSc2ccc3ccccc3c2)c(=O)n(C)c1=O	–	–	–	–	–	–
CCOC(=O)c1cc(-c2ccc(/C=C3/C(=O)NC(=O)C(C#N)=C3C)o2)ccc1Cl	–	–	–	–	–	81.2
NC(=O)c1c(NC(=O)c2ccco2)sc2c1CCC2	–	–	–	–	–	–
COCCNc1nc(NCc2cnc(C)cn2)c2sccc2n1	–	–	–	–	53	·
COc1ccc(C(=O)Nc2cc(C(C)=O)c(/C=C/N(C)C)oc2=O)cc1	–	–	52.2	–	–	–
O=C(CNC(=O)c1ccccc1)N/N=C/c1ccccc1Cl	–	–	–	48.1	–	–
SMILES	DNMT1 inh	STEP block	CSN deneddyl inh	SUMO1-SIM PPI	LMPTP block	Scp1 inh
O=c1oc2ccccc2n1CCn1c2ccccc2c2nc3ccccc3nc21	62	–	52	–	73	–
O=C(CNc1ccc2c(c1)OCO2)N/N=C\c1ccccc1Cl	–	–	–	50.8	–	–
COc1cccc(CNC(=O)c2ccc(OCC(=O)N3CCOCC3)c(OC)c2)c1	–	–	–	–	–	–
O=C(c1cc2ccccc2c(=O)o1)N1CCCc2ccccc21	–	–	–	–	–	–
Cc1cccc(C)c1-n1cccc1/C=C1\SC(=S)N(c2cccc(C(=O)O)c2)C1=O	–	–	–	–	–	–
CCOC(=O)c1cccc(C2=CC(=O)C[C@H](c3ccc(OC)cc3)C2)c1	–	–	95.0	–	–	–
C#CCOCCOCCOCCNc1nc(N2CCN(C(=O)C([C@@H](C)O)n3cc([C@@H](N)CCCCN)nn3)CC2)nc(N2CCN(C(=O)[C@H](CCCCN)n3cc([C@@H](N)[C@H](C)CC)nn3)CC2)n1 (stereo partly drawn)	–	–	84.7	–	–	–
O=c1[nH]c2cc3c(cc2cc1C(c1nnnn1C1CCCCC1)N1CCSCC1)OCCO3 (stereo not drawn)	–	–	36.6	–	–	–
O=C(NCc1n[nH]c(=S)n1-c1cccc(C(F)(F)F)c1)c1ccc(S(=O)(=O)N2CCCCC2)cc1	–	–	–	–	–	–
CSc1ccc(C2=C/C(=C3/SC(=S)NC3=O)c3ccccc3O2)cc1	70	–	–	–	–	–
Cc1[nH]ccc2cc3nc4ccccc4c3cc12	–	–	–	–	86.3	·
CCc1nc2ccc(C(=O)N(CC)CCN(C)C)cn2c1N(C=O)CCC(C)C	–	–	–	–	–	·
O=S(=O)(O)c1cccc2c(N=Nc3ccc(O)c4ncccc34)cccc12	–	50.9	–	–	51.3	94.9
Cn1cccc1/C=C1\SC(=O)N(c2ccccc2)C1=O	–	–	43	–	–	–
Cc1nc(S/C(=C/c2ccc(-c3ccc(C(=O)O)cc3)o2)C(=O)O)n[nH]1	–	–	–	–	–	75.5
Cc1ccc(S(=O)(=O)Nc2ccccc2N(C)S(=O)(=O)c2ccc(C)cc2)cc1	–	–	–	–	–	–

High-throughput results as filed in PubChem.
